In ChEMBL document CHEMBL3352558, “β-Keto and β-hydroxyphosphonate analogs of biotin-5'-AMP are inhibitors of holocarboxylase synthetase” (Bioorg Med Chem Lett, 2014):
Activity calls are given as the source filed them. The rule behind the calls is not given here.

Columns and labels:
[1] = target: T1, Biotin--protein ligase (Homo sapiens, UniProt P50747); assay: (§1) Inhibition of human recombinant HLCS using P67 as substrate after 2 hrs relative to vehicle-treated control
T1 sequence (P50747 whole entry): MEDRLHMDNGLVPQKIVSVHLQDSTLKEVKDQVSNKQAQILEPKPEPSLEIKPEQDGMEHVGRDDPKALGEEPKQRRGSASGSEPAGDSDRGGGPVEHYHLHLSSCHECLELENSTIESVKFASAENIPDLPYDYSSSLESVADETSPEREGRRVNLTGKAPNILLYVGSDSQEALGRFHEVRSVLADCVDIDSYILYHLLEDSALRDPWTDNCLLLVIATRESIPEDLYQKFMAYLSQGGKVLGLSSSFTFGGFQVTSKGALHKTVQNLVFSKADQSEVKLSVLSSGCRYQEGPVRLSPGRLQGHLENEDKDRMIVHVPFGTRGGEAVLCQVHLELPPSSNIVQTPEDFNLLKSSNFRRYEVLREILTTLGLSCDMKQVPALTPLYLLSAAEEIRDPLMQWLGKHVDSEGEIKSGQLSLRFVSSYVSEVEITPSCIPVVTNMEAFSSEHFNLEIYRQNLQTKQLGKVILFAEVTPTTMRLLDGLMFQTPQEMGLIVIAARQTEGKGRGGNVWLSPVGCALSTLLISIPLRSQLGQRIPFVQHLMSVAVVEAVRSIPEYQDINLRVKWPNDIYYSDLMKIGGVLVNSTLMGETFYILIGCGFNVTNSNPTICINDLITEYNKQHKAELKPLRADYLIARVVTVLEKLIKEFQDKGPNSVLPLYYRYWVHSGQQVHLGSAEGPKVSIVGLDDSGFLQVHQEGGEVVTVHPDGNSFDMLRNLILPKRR

[2] = target: T2, Biotin--protein ligase (Homo sapiens) (UniProt P50747); assay: Inhibition of human recombinant HLCS using P67 as substrate at 500 uM after 2 hrs relative to vehicle-treated control
T2 sequence (whole entry): T1 sequence (P50747 whole entry)

[3] = target: T2, Biotin--protein ligase (Homo sapiens); assay: Competitive inhibition of human recombinant HLCS using P67 as substrate by Western blotting analysis in presence of biotin
Method in brief: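 Recombinant HLCS (30 nM) with 2 µM p67 and the activity-assay cofactors; inhibitor fixed at 250 µM or absent, biotin varied 0-360 µM. Reactions stopped with Tricine loading dye and 95°C for 10 min. Biotinylated p67 detected by Western blot with anti-biotin and infrared imaging.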

[4] = Binding affinity to Staphylococcus aureus biotin protein ligase
[5] = Selectivity for Staphylococcus aureus biotin protein ligase over human HLCS
[6] = target: T2, Biotin--protein ligase (Homo sapiens); assay: as §1

IC50 [1] [µM]	Ki [1] [µM]	inhibition [2] [%]	inhibition [3]	Selectivity ratio [5]	inhibition [6]	Structure (SMILES)	Ki [4] [µM]
204	10.4	67.7	Active	–	–	Nc1ncnc2c1ncn2[C@@H]1O[C@H](COP(=O)(O)CC(O)CCCC[C@@H]2SC[C@@H]3NC(=O)N[C@@H]32)[C@@H](O)[C@H]1O (stereo partly drawn)	–
–	–	–	inactive	–	–	COP(=O)(O)CC(=O)CCCC[C@@H]1SC[C@@H]2NC(=O)N[C@@H]21	–
–	–	–	–	> 1100	–	Nc1ncnc2c1ncn2[C@@H]1O[C@H](Cn2cc(CCCC[C@@H]3SC[C@@H]4NC(=O)N[C@@H]43)nn2)[C@@H](O)[C@H]1O	–
39.7	2	81.3	Active	–	Dose-dependent effect	Nc1ncnc2c1ncn2[C@@H]1O[C@H](COP(=O)(O)CC(=O)CCCC[C@@H]2SC[C@@H]3NC(=O)N[C@@H]32)[C@@H](O)[C@H]1O	–

Structure (SMILES)	IC50 [1] [µM]	Ki [1] [µM]	inhibition [2] [%]	inhibition [3]	Selectivity ratio [5]	inhibition [6]	Ki [4] [µM]
Nc1ncnc2c1ncn2[C@@H]1O[C@H](COP(=O)(O)OCCCCC[C@@H]2SC[C@@H]3NC(=O)N[C@@H]32)[C@@H](O)[C@H]1O	–	–	98	–	–	–	0.03
